# Published values from different studies.
# MAP2K6: Dual specificity mitogen-activated protein kinase kinase 6 (MAP2K6, Homo sapiens, UniProt P52564)
SMILES,target,effect on,action,method,concentration,quantity,result
Cn1c2c(c3ccccc31)C(C#N)C(C)(C)NC2=O (stereo not shown),MAP2K6,thermal stability,,DSF,10 µM,ΔTm,0 °C
Cc1cc(-n2nc(Cc3cc(F)cc(C(F)(F)F)c3)nc2C)ccc1C(N)=O,MAP2K6,cell-free assay,,competition with immobilised ligand,1 µM,remaining binding,83%
CC(C)(C)c1nc2c(s1)c1nc(N)ncc1c1ccc(NS(=O)(=O)c3c(F)cccc3F)c(F)c12,"Dual specificity mitogen-activated protein kinase kinase 6 (MAP2K6, Homo sapiens, UniProt P52564, S207D/T211D)",enzyme activity,inhibitor,radiometric,1 µM,remaining activity,70%
FC(F)c1nc2ccccc2n1-c1nc(N2CCOCC2)nc(N2CCOCC2)n1,MAP2K6,enzyme activity,inhibitor,,10 µM,remaining activity,83%
CNCc1ccc(-c2cc(-c3nc(-c4ccc(S(=O)(=O)C(C)C)cc4)cnc3N)on2)cc1,MAP2K6,enzyme activity,inhibitor,,2 µM,inhibition,28%
Cn1c2c(Cl)c(Cl)ccc2c2cn[nH]c(=O)c21,MAP2K6,thermal stability,,DSF,10 µM,ΔTm,0.1 °C
CC[C@H](CO)Nc1nc(NCc2ccccc2)c2ncn(C(C)C)c2n1,MAP2K6,cell-free assay,,,0.5 µM,remaining signal,98.2%
CN(C)C1CCN(CC#Cc2nn(C3CCCC3)c3nc(NCc4ccccc4)ncc23)C1 (stereo not shown),MAP2K6,enzyme activity,inhibitor,FRET,1 µM,inhibition,6%
Cn1c2c(Cl)c(Cl)ccc2c2cc[nH]c(=O)c21,MAP2K6,thermal stability,,DSF,10 µM,ΔTm,0.2 °C
O=C(Nc1cnc(Oc2ccc(F)cc2)nc1)N1CCc2ncccc2[C@@H]1c1ccc(F)cc1,MAP2K6,cell-free assay,,competition with immobilised ligand,1 µM,remaining binding,77%
CCN(CC)c1ccc(C2=NNC(=O)CC2C)cc1[N+](=O)[O-] (stereo not shown),MAP2K6,enzyme activity,inhibitor,,10 µM,remaining activity,97%
O=C(Nc1cnn(-c2csc(C(=O)NC3COC3)c2)c1)Nc1c(F)cccc1Cl,MAP2K6,enzyme activity,inhibitor,,5 µM,remaining activity,94.4%
Cc1ccc(NC(=O)c2ccc(C)c(C(F)(F)F)c2)cc1C#Cc1nn(C2CCC(O)CC2)c2ncnc(N)c12 (stereo not shown),MAP2K6,cell-free assay,,,10 µM,remaining signal,43%
N#CCCc1ccc2c(c1)-c1[nH]c3ccc([N+](=O)[O-])cc3c1CC(=O)N2,MAP2K6,cell-free assay,,,0.5 µM,remaining signal,97.2%
Cc1sc(C(=O)NC2COC2)cc1-n1cc(NC(=O)Nc2c(F)cccc2Cl)cn1,MAP2K6,enzyme activity,inhibitor,,10 µM,remaining activity,86.4%
CCCOc1ccc(OC)c(F)c1C(=O)c1ccc(C(=O)N[C@@H]2CNC[C@H]2NC(=O)c2ccc3[nH]ncc3c2)cc1,MAP2K6,enzyme activity,inhibitor,,10 µM,remaining activity,103%
C[C@H](c1ccc(F)cc1)N(Cc1cccc(C(=O)O)c1)C(=O)c1cnc2ccccc2c1,MAP2K6,cell-free assay,,competition with immobilised ligand,1 µM,remaining binding,100%
Cc1ccc(NC(=O)c2ccc(CN3CCN(C)CC3)cc2)cc1Nc1nc(-c2cccnc2)cs1,MAP2K6,cell-free assay,,,0.5 µM,remaining signal,96.5%
CN(C)C(=O)Cn1cc(-c2nc(C3(c4ccc(-c5cnc(N)nc5)cc4)CC3)no2)cn1,MAP2K6,cell-free assay,,competition with immobilised ligand,1 µM,remaining binding,100%
Cn1c2c(c3ccc(Cl)c(Cl)c31)C(C#N)C1(CCCCC1)NC2=O (racemic),MAP2K6,thermal stability,,DSF,10 µM,ΔTm,0.2 °C
Nc1nc(Nc2ccc(S(N)(=O)=O)cc2)nn1C(=O)c1c(F)cccc1F,MAP2K6,cell-free assay,,,0.5 µM,remaining signal,90.5%
COc1cc(Nc2cnc(C#N)c(O[C@H](C)CN(C)C)n2)ncc1-c1cnn(C)c1,MAP2K6,enzyme activity,inhibitor,radiometric,1 µM,remaining activity,71%
O=C1Nc2ccc(Cl)cc2C1=Cc1cc(Cl)c(O)c(Cl)c1,MAP2K6,cell-free assay,,,0.5 µM,remaining signal,96.4%
CNC(=O)c1cc(Oc2ccc(NC(=O)Nc3ccc(Cl)c(C(F)(F)F)c3)cc2)ccn1,MAP2K6,enzyme activity,inhibitor,,0.3 µM,inhibition,-1%
COc1cc2ncnc(Nc3ccc(Oc4ccccc4)c(C)c3C)c2cc1OC,MAP2K6,enzyme activity,inhibitor,,1 µM,inhibition,2%
CO[C@@H](C)c1c(Nc2ccc([C@H](N(C)C(=O)C3CCS(=O)(=O)CC3)C(F)(F)F)cc2)cnc2cc(Cl)nn12,MAP2K6,cell-free assay,,competition with immobilised ligand,1 µM,remaining binding,91%
Cn1c2c(c3ccc(Cl)c(Cl)c31)C(C#N)C1(CCNCC1)NC2=O (racemic),MAP2K6,thermal stability,,DSF,10 µM,ΔTm,0.3 °C
Cc1ccc(Nc2nccc(N(C)c3ccc4c(C)n(C)nc4c3)n2)cc1S(N)(=O)=O,MAP2K6,enzyme activity,inhibitor,,10 µM,inhibition,90%
Cn1cc(Cl)c2c(Oc3c(F)cc(Nc4cc(Cl)nc(N)n4)cc3F)ccnc21,MAP2K6,cell-free assay,,competition with immobilised ligand,0.1 µM,remaining binding,100%
CCCS(=O)(=O)Nc1ccc(F)c(C(=O)c2c[nH]c3ncc(-c4ccc(Cl)cc4)cc23)c1F,MAP2K6,enzyme activity,inhibitor,,1 µM,inhibition,< 10%
Cc1nc(Cc2cccc(C(F)(F)F)c2)sc1-c1ccc(C(N)=O)nc1,MAP2K6,cell-free assay,,competition with immobilised ligand,1 µM,remaining binding,69%
Cc1cnc(NC2CCOCC2)nc1-n1cnc(C(=O)NC(CN)c2cc(F)cc(Cl)c2)c1 (stereo not shown),MAP2K6,enzyme activity,inhibitor,radiometric,1 µM,remaining activity,96%
C[C@@H]1CN(c2cc(-c3nn(C)c4ccc(OC5(C)CC5)cc34)ncn2)C[C@H](C)O1,MAP2K6,cell-free assay,,competition with immobilised ligand,1 µM,remaining binding,89%
Cc1ccc(C(=O)Nc2ccc(CN3CCN(C)CC3)c(C(F)(F)F)c2)cc1C#Cc1cnc2cccnn12,MAP2K6,enzyme activity,inhibitor,,23.5 nM,remaining activity,100%
